We go through three compounds from ChEMBL document CHEMBL1772965, “Analogues and derivatives of oncrasin-1, a novel inhibitor of the C-terminal domain of RNA polymerase II and their antitumor activities” (J Med Chem, 2011).

The nature of data set [1]: Cytotoxicity against mutant K-ras-transformed human T29Kt1 cells assessed as cell viability after 3 days by sulforhodamine B assay. The data set is classed as functional, cell-based. Particulars: T29Kt1, 72 h. In outline: (§1)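 Monolayer cultures were grown in RPMI-1640 or DMEM with 10% heat-inactivated fetal calf serum and penicillin/streptomycin, at 37°C and 5% CO2. Cells were exposed for 3 days to compound from 10−4.5 M (31.6 μM) down to 10−8 M (10 nM), with 1% DMSO as the control. Viability was read by sulforhodamine B. IC50 was the dose halving surviving cells versus control, run in quadruplicate and repeated at least three times.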

In data set [2] the test system is NCI-H460. The data set can be described thus: Cytotoxicity against human H460 cells assessed as cell viability after 3 days by sulforhodamine B assay. Particulars: NCI-H460, 72 h. It is filed as functional, cell-based. The procedure, abridged:
as §1
On the technique in general: The SRB assay estimates cell density from bound dye.

Data set [3] concerns NCI-H157. In words: Antitumor activity against human NCI-H157 cells assessed as cell viability after 3 days by sulforhodamine B assay. Particulars: NCI-H157, 72 h. The data set is classed as functional, cell-based. The procedure, abridged:
as §1

Data set [4] in a line: Stability of compound at pH 6. The data set is classed as physicochemical. Particulars: buffer.
A short description of data set [5]: Stability of compound at pH 7.4. It is filed as physicochemical. The following applies: buffer.
Data set [6] concerns NCI-H322. The data set can be described thus: (§2) Antitumor activity against human NCI-H322 cells assessed as cell viability after 3 days by sulforhodamine B assay. The data set is classed as functional, cell-based. In outline:
as §1

Data set [7] relates to NCI-H460. In words: Antitumor activity against human H460 cells assessed as cell viability after 3 days by sulforhodamine B assay. The following applies: for IC50: NCI-H460, 72 h. The data set is classed as functional, cell-based. In outline: as §1
A short description of data set [8]: Stability of compound at pH 4. It is filed as physicochemical. Particulars: buffer.
Data set [9] has as its system NCI-H157. The data set can be described thus: Inhibition of RNA pol2 CTD phosphorylation in human NCI-H157 cells at 1 uM after 12 hrs by Western blot analysis. It is filed as cell-based. In outline: (§3)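 Cells were treated with 1 μM compound for 12 h and then analysed by Western blot. Phospho-CTD was detected with the H5 antibody (diluted 1:1000), and β-actin (1:1000) served as the loading reference.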
(In general: In western blotting, separated proteins are transferred to a membrane and probed.)

A further data set has as its system NCI-H1299. In words: (§4) Antitumor activity against human H1299 cells assessed as cell viability after 3 days by sulforhodamine B assay. It is filed as functional, cell-based. The procedure, abridged:
as §1

The next data set has as its system H1299. The data set can be described thus: Inhibition of RNA pol2 CTD phosphorylation in human H1299 cells at 1 uM after 12 hrs by Western blot analysis. The data set is classed as cell-based. The procedure, abridged: as §3
In another data set the test system is H460. The data set can be described thus: Inhibition of RNA pol2 CTD phosphorylation in human H460 cells at 1 uM after 12 hrs by Western blot analysis. The data set is classed as cell-based. In outline: as §3
Data set [10] can be described thus: Cytotoxicity against human T29 cells assessed as cell viability after 3 days by sulforhodamine B assay. It is filed as cell-based. Particulars: T29, 72 h. In outline: as §1
The test system of data set [11] is NCI-H322. In words: Inhibition of RNA pol2 CTD phosphorylation in human NCI-H322 cells at 1 uM after 12 hrs by Western blot analysis. It is filed as cell-based. The procedure, abridged: as §3
The nature of data set [12]: Stability of compound at pH 9. It is filed as physicochemical. Particulars: buffer.
Data set [13] in a line: Stability of compound at pH 2. Particulars: buffer. The data set is classed as physicochemical.
The nature of data set [14]: as §2. The data set is classed as functional, cell-based. Particulars: NCI-H322, 72 h. The procedure, abridged: as §1
The nature of data set [15]: as §4. The following applies: NCI-H1299, 72 h. The data set is classed as functional, cell-based. In outline: as §1

SMILES strings stand for the structures. Calls of active or inactive are those of the source. The rule behind the calls is not given here. Where only a bound is given, the exact number is not on record here.

One may read the IC50 as the concentration needed to halve the response being measured. `OCc1cn(Cc2ccc(Cl)cc2)c2ccccc12`: the half-inhibitory concentration (IC50) in data set [1] was 79 nM; in the data set on NCI-H460 [2] it was 16 nM; with NCI-H157 [3], not above 200 nM; with NCI-H460 [7] it was not above 200 nM; in [10], more than 31.6 µM. The Stability result is recorded as “Stable” in data set [4]; “Stable” in [5]; “Stable” in [8]; “Stable” in [12]; “Unstable” in data set [13]. For the same compound, the Activity result in the data set with NCI-H322 [6], in the data set with NCI-H460 [7] and with NCI-H1299 was “Dose-dependent effect” each time. In addition, the inhibition result in the data set on NCI-H157 [9] was “Dose-dependent effect”. Besides, the inhibition entry in the data set with H1299 and in the data set on NCI-H322 [11] was “inactive” each time. For the same compound, the inhibition result in the data set with H460 is “Active”.

Take `OCc1cn(Cc2cccc(F)c2)c2ccc(Cl)cc12`: the IC50 in [1] is 160 nM; with NCI-H460 [2], 70 nM; with NCI-H157 [3] it was not above 200 nM; in data set [14], not below 13 µM; with NCI-H460 [7], not above 200 nM; in data set [15], not below 13 µM. For the same compound, the IC50 in data set [10] amounted to 10 µM. Also, the Stability entry in data set [4] is given as “Stable”; in [5], “Stable”; in data set [8], “Stable”; in data set [12], “Stable”; in [13], “Unstable”. The inhibition result in the data set with NCI-H157 [9] and with H460 was “Active” in each case. Also, the inhibition entry with H1299 and in the data set on NCI-H322 [11] was “inactive” each time.

With `OCc1cn(Cc2cccc(Cl)c2)c2ccccc12`, the IC50 in data set [1] is 160 nM; with NCI-H460 [2], 19 nM; in the data set with NCI-H157 [3] it was not above 200 nM; with NCI-H460 [7], not above 200 nM; in data set [10] it was more than 31.6 µM. In addition, the Stability entry is on record as “Stable” in data set [4]; “Stable” in data set [5]; “Stable” in [8]; “Stable” in data set [12]; “Unstable” in data set [13]. Further, the Activity result with NCI-H322 [6], in the data set with NCI-H460 [7] and in the data set on NCI-H1299 was “Dose-dependent effect” each time. For the same compound, in the data set with NCI-H157 [9], the inhibition result was “Dose-dependent effect”. For the same compound, the inhibition result in the data set on H1299 and in the data set on NCI-H322 [11] was “inactive” each time. For the same compound, in the data set with H460, the inhibition result is “Active”.
